Reference: the EternaBench riboswitch data

System: MS2 coat protein
Assay: apparent Kd, MS2 coat protein; higher = weaker binding; RNA-MaP array; FMN 200 µM where present
Method in brief: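 SNAP-549-labelled MS2 coat protein, doubled from 0.7 or 1.5 nM to 3 µM, was titrated over designs transcribed by stalled E. coli RNA polymerase on Illumina sequencing-chip clusters. Titrations were run without and then with constant ligand in 100 mM Tris-HCl pH 7.5, 80 mM KCl, 4 mM MgCl2, BSA, DTT, yeast tRNA and Tween-20. The apparent Kd is the median of filtered per-cluster fits to green signal normalised to red-channel RNA signal and control-cluster median Fmax.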

[1] = designed as: OFF switch for flavin mononucleotide, no ligand
[2] = ligand present: flavin mononucleotide, designed as: OFF switch for flavin mononucleotide
[3] = designed as: ON switch for flavin mononucleotide, no ligand
[4] = ligand present: flavin mononucleotide, designed as: ON switch for flavin mononucleotide

| Sequence | apparent Kd [1] [nM] | apparent Kd [2] [nM] | apparent Kd [3] [nM] | apparent Kd [4] [nM] |
| --- | --- | --- | --- | --- |
| ACAAGGCAUGUAGGAUAUCCAUUGCGUCGCGAUGGAGAAGGGCAACACACAUGAGGAUCACCCAUGUGGUCACCCAUGUCGUGU | 55.8 | 68.8 | – | – |
| UGGUGAAAUGUAGGAUAUGGAAAUAAAUUUUAACCAGAAGGACAUGAGGAUCACCCAUGUGAUAGAGAAUUAAUAAUAGCUCCU | 26.9 | 31.3 | – | – |
| GGUUCGAAAGUGAGGAUAUGCUGGUCCUUGGAUCAGCAGAAGGCACAUGAGGAUCACCCAUGUCCAAGCGGACC | 59 | 398 | – | – |
| GCGGGAUGAGUCGUUGGUUCACAUGAGGAUCACCCAUGUAGGGAGGAUAUACAUCUGGUCCCGGAGUAGAAGGCCCUACAUCGG | 163 | 107 | – | – |
| UUCAGCUCGUGAGGAUAUACAUGUGCUGGAUACAGCACUAUUAUGUUCACAUGAGGAUCACCCAUGUAGAAGGCACGAGCUGAG | 16.6 | 21.4 | – | – |
| AAUAACAGAGGAUAUACUAUUUUAUGUGUUUAUUGUUUUGAACAUGAGGAUCACCCAUGUAGAAGGCUGAAUGA | 29.9 | 35.8 | – | – |
| ACUUGUUACUUAAUCAUUGAUUUGUAGGAUAUACGUACAUGAGGAUCACCCAUGUUACAUGGUAUGUAGAAGGACAUCUAAUUU | 11 | 11.2 | – | – |
| GGAAAUCAUGUAGGAUAUGCAUGGCGAAGCUACGCAGAAGGACAUGAGGAUCACCCAUGUUAUAGCGUCCGAGUAAGGAUGCAA | 42.1 | 123 | – | – |
| GUAGAGUAAGGAUAUACAGAAUAGGAUAGAAUGGUUAGAAUGUAGAAGGUACAUGAGGAUCACCCAUGUAAUGU | 19.7 | 18.4 | – | – |
| UGGUACAUGGGAGGAUAUCAUGUGAUAACAUGAGGAUCACCCAUGUCGAUGGAGACAUCGGAGAUUGAGAAGGCCCAUGUACCU | – | – | 1190 | 96.5 |
| GCACAUUUGUAAGGAUAUACAACAUGAGGAUCACCCAUGUGUUGGAAUUUAGUAGAAGGUACAGACAUGAGUAUCACUUUUGUA | – | – | 72.7 | 51.9 |
| GUAUUUAGAUAAGGAUAUAAGUCUAUGACAUGAGGAUCACCCAUGUGUGUCUUAGAAGGUAUUUGGGUAAUAUUGUUACAGUAA | – | – | – | 16.2 |
| AACACGAGAGGUGUUGUCUAACCACAUGAGGAUCACCCAUGUAAGGAUAUCGCGGCUAUCGGCAUCGAGAAGGUACAGGGAGCA | 16.2 | 31.4 | – | – |
| AAAAAAAAGCCCAAGGAUAUCCGGAUGAAGACAUGAGGAUCACCCAUGUGAAAAAAAAAAUAUGAGGAGAAGGUGGGAAAAAAAAA | – | – | 83.6 | 61.6 |
| AUAAAGUGAGGAUAUGUAAAAAUAACGAAAGUUAUAAAUAAACAGAAGGCACAUGAGGAUCACCCAUGUCCAAU | 26.8 | 43.1 | – | – |
| UGGCUACAUGAGGAUCACCCAUGUCAGGAUAUGCCGUUGGAUUGCCUUCGUCGUUCGGGUAGAAGGGACUGCGU | 30.3 | 27.5 | – | – |
| AUCAGCUCCUCAGGAUAUACGUCACUGCGUCAGCAGUGUGGUAAGAUCACAUGAGGAUCACCCAUGUAGAAGGGACGAGCUGAU | 31.8 | 140 | – | – |
| CUUUUGUGAGGAUAUCAGUAGUAAAUAAAUAAAAUUACUACUGAGAAGGCACAUGAGGAUCACCCAUGUUCCUU | 14.7 | 28.4 | – | – |
| UGUAUACAUGAGGAUCACCCAUGUCAACGUAGUCGAGGAUAUGGGCAGCCGUGAGGCGUACUAGAAGGCGAAGAGG | – | – | 337 | 110 |
| ACAAGAUCAGGAUAUACAUGAGGAUCACCCAUGUAUUUCAAAAAGGGACUUUCUUAAUGUAGAAGGGAUCUUGU | 22.5 | 94.4 | – | – |
| AGAUGGUGAUGUUAUCUUCGUCGGACAUGAGGAUCACCCAUGUAGGAUAUGCUACUCAAAGAGUAGCAGAAGGACAUGUAUCUU | 119 | 896 | – | – |

| Sequence | apparent Kd [1] [nM] | apparent Kd [2] [nM] | apparent Kd [3] [nM] | apparent Kd [4] [nM] |
| --- | --- | --- | --- | --- |
| AUGAGAGCAGGAUAUGCAGGUGUGCCGGAAGAAAGAAGAAGACAUGAGGAUCACCCAUGUAGAAGGGCUAGCCC | 19.1 | 15.6 | – | – |
| UUUUUACUUGCAGGAUAUGGAGACAUGAGGAUCACCCAUGUAUGAGGAGCUAAAUUAUGCUGUGGCCAGAAGGGUAUUGUUCUU | – | – | 66.6 | 58.8 |
| GAUCGACCUGAGAAGGCACAUGAGGAUCACCCAUGUUGAACCAUACAUGCCACAAAGUGGCAAUGUGAGGAUAUCAGGUCGAUC | 6.54 | 12.1 | – | – |
| GCAGCGUAUGUAGGAUAUCGGUCAGAUUCUGAUCGAGAAGGACAUGAGGAUCACCCAUGUAAAUUACCGACUUUGUCGGGCUGC | 6.73 | 8.18 | – | – |
| CCGAGAAGGACAGGAUAUGGACAUGAGGAUCACCCAUGUACAUGGGAAUAUAUACUGAAUUUUUACUAGAAGGGUUACAUAAAU | 19.3 | 14.9 | – | – |
| UAGAAGUCAGGAUAUGCUGCUCGUCACUUGCGUGAUGAGUAGCAGAAGGGACAUGAGGAUCACCCAUGUAAAGG | 208 | 424 | – | – |
| GUAGCAUACCAAGGAUAUUCAGGGCUUGGAUAGACAUGAGGAUCACCCAUGUGGCGAAAGUCUAGGGAGAAGGUGGUAUGCUAC | – | – | 16 | 13.8 |
| CCAUCAGCGAACGAUACGGUUGGACAUGAGGAUCACCCAUGUAGAAGGACAGGAGAAUAACGGCUGUAGGAUAUACAUUUAGUG | 40.7 | 33.9 | – | – |
| GUGUAGGCAGGAUAUACAUGAGGAUCACCCAUGUGAAUAAGAUAGAAUAAGAUAAAGUGUAGAAGGGUUAGUGU | 40.7 | 32.4 | – | – |
| ACAAGGCAUGUAGGAUAUCCAUUGCGUCGCGAUGGAGAAGGACAACACACAUGAGGAUCACCCAUGUGGUCACCCAUGUCGUGU | 51.3 | 169 | – | – |
| UAAAUUAACAAGAAGGCUAACAUGAGGAUCACCCAUGUUGUACAUGGAUAUAGAGGAUAUUGCUAAUAUUUAUUUAUCAUAAUU | 21.8 | 17.3 | – | – |
| GUGUGCAGAGGAUAUACAGAGGAAAAGAAAAGAGAAGGGAGACAUGAGGAUCACCCAUGUAGAAGGCUGAGUGU | 64.4 | 91.8 | – | – |
| GUUACAUGAGGAUCACCCAUGUAUGUGUGGGAGUAAGUGUCUUAGGAUAUCUAUUAUUUAAAUUAAGAGAAGGAAGAUUGUUGU | – | – | 123 | 137 |
| GGACGUCACAUCUACAUGAGGAUCACCCAUGUCAAAAGACAUGAGGAUAUGCUACCUAAUUGGUAGCAGAAGGCAUGGACGUCC | – | – | 1070 | 71.5 |
| AAUUAGGUCACAGGAUAUACAACAUCCAUAGCUGUAGAAGGGUGUCAAAAUAAUAUCUGACAUGAGGAUCACCCAUGUUUCCAC | – | – | 15.8 | 12.7 |
| AGUACUCAAAGAGUACCCAUACGGACAUGAGGAUCACCCAUGUAGGAUAUGCUACUCAAAGAGUAGUAGAAGGACAUAUUCCUC | 9.52 | 20.3 | – | – |
| AUGCUUCACACAGGAUAUACAUGAGGAUCACCCAUGUGUCCACCGUAGCUGACACGAGCUACGCGGUAGAAGGGUGUGAAGCAU | 18 | 33.3 | – | – |
| AAUAUGUUGCAGAAGGUUAUAUUUUUUUCGUACCUCAUGACAUGAGGAUCACCCAUGUAUUUGUUGAAGGAUAUGCAAUAUAUU | 21.5 | 17.7 | – | – |
| GGUCUUCAAGUCAGGAUAUCGUCUGGUCGGUCUGGCGAGAAGGGACAUGAGGAUCACCCAUGUCGUCUCAUCAG | 25.5 | 40.2 | – | – |
| AGUCAUACAGGAUAUACAUGAGGAUCACCCAUGUUUAUCCUAAAAAAGUGAUCCUCAUGUAGAAGGGUAUGACA | 15.2 | 18.9 | – | – |
| UUGAUUAUACAAGGAUAUCAAUUGUAUACAAGUCUUACAUGAGGAUCACCCAUGUUAAAUUUUUUUGAGAAGGUGUGUUGUCAG | – | – | 33.9 | 28.5 |
